Assays:
Plasmodium falciparum [1] = experiment: In vitro antimalarial activity against Plasmodium falciparum K1 by [3H]hypoxanthine uptake; format: functional, organism-based
Plasmodium falciparum [2] = experiment: In vitro antimalarial activity against Plasmodium falciparum HB3 by [3H]hypoxanthine uptake; format: functional, organism-based
Jurkat = experiment: Inhibitory concentration against Jurkat cells; format: functional, cell-based; conditions: Homo sapiens
Summary of the method: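 Jurkat cells were grown in RPMI-1640 with 10% v/v FBS and 1% v/v L-glutamine at 37 °C under humidified 5% CO2, kept below 1 × 10⁶ cells/mL, with viability above 95%. Cells were plated at 1 × 10⁵/well and exposed to 10⁻¹⁰–10⁻⁴ M drug for 72 h, with final DMSO below 0.5% v/v. [³H]-thymidine (0.5 μCi/well) was added at 48 h for the final 24 h, and incorporation was read by β-scintillation counting.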

HL-60 = experiment: Inhibitory concentration against HL60 cells; format: functional, cell-based; conditions: Homo sapiens
Summary of the method: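 HL60 (2.5 × 10⁴/well) or Jurkat (1 × 10⁵/well) in RPMI-1640 with 10% FBS and 1% L-glutamine, 5% CO2, 37 °C. Exposed to 10⁻¹⁰–10⁻⁴ M for 72 h, final DMSO below 0.5% v/v. [3H]-thymidine (0.5 μCi) added for the final 24 h. Incorporation counted by β-scintillation.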

Row | IC50 (Jurkat) [nM] | IC50 (HL-60) [nM] | SMILES | IC50 (Plasmodium falciparum [1]) [nM] | IC50 (Plasmodium falciparum [2]) [nM]
1 | – | – | C[C@H]1[C@@H](CCOC(=O)c2ccc(C(=O)OCC[C@H]3O[C@@H]4O[C@]5(C)CC[C@H]6[C@H](C)CC[C@@H]([C@H]3C)[C@@]46OO5)cc2)O[C@@H]2O[C@]3(C)CC[C@H]4[C@H](C)CC[C@@H]1[C@@]24OO3 | 4.6 | –
2 | – | – | C[C@H]1[C@@H](CCOC(=O)c2cccc(C(=O)OCC[C@H]3O[C@@H]4O[C@]5(C)CC[C@H]6[C@H](C)CC[C@@H]([C@H]3C)[C@@]46OO5)c2)O[C@@H]2O[C@]3(C)CC[C@H]4[C@H](C)CC[C@@H]1[C@@]24OO3 | 42.2 | –
3 | – | – | C[C@H]1[C@@H](CCOP(=O)(Oc2ccccc2)Oc2ccccc2)O[C@@H]2O[C@]3(C)CC[C@H]4[C@H](C)CC[C@@H]1[C@@]24OO3 | 3.1 | –
4 | – | – | C[C@H]1[C@@H](CCOCc2ccccc2COCC[C@H]2O[C@@H]3O[C@]4(C)CC[C@H]5[C@H](C)CC[C@@H]([C@H]2C)[C@@]35OO4)O[C@@H]2O[C@]3(C)CC[C@H]4[C@H](C)CC[C@@H]1[C@@]24OO3 | 2.9 | 1.3
5 | – | – | C[C@H]1[C@@H](CCOCc2ccc(COCC[C@H]3O[C@@H]4O[C@]5(C)CC[C@H]6[C@H](C)CC[C@@H]([C@H]3C)[C@@]46OO5)cc2)O[C@@H]2O[C@]3(C)CC[C@H]4[C@H](C)CC[C@@H]1[C@@]24OO3 | 2.4 | –
6 | – | – | C[C@@H]1CC[C@H]2[C@@H](C)C(=O)O[C@@H]3O[C@@]4(C)CC[C@@H]1[C@]32OO4 [ARTEMISININ] | 12.3 | –
7 | – | – | C[C@H]1[C@@H](CCOCc2cccc(COCC[C@H]3O[C@@H]4O[C@]5(C)CC[C@H]6[C@H](C)CC[C@@H]([C@H]3C)[C@@]46OO5)c2)O[C@@H]2OC3(C)CC[C@H]4[C@H](C)CC[C@@H]1[C@@]24OO3 (single isomer, unassigned) | 2.7 | 2.1
8 | – | – | COP(=O)(OC)OCC[C@H]1O[C@@H]2O[C@]3(C)CC[C@H]4[C@H](C)CC[C@@H]([C@H]1C)[C@@]24OO3 | 2.2 | –
9 | 1700 | 510 | COc1cccc2c1C(=O)c1c(O)c3c(c(O)c1C2=O)C[C@@](O)(C(=O)CO)C[C@@H]3O[C@H]1C[C@H](N)[C@H](O)[C@H](C)O1 [DOXORUBICIN] | – | –
10 | – | – | C[C@H]1[C@@H](CCOC(=O)c2ccccc2C(=O)OCC[C@H]2O[C@@H]3O[C@]4(C)CC[C@H]5[C@H](C)CC[C@@H]([C@H]2C)[C@@]35OO4)O[C@@H]2O[C@]3(C)CC[C@H]4[C@H](C)CC[C@@H]1[C@@]24OO3 | 2.6 | 1.6
11 | 101000 | 1210 | CC(=O)C1C(=O)C=C(C)OC1=O (stereo not given) [DEHYDROACETIC ACID] | – | –
12 | – | – | C[C@H]1[C@@H](CCOC(=O)CCC(=O)OCC[C@H]2O[C@@H]3OC4(C)CC[C@H]5[C@H](C)CC[C@@H]([C@H]2C)[C@@]35OO4)O[C@@H]2OC3(C)CC[C@H]4[C@H](C)CC[C@@H]1[C@@]24OO3 (single isomer, unassigned) | 1.8 | 1.4
13 | – | – | C[C@H]1[C@@H](CCOC(=O)CCCC(=O)OCC[C@H]2O[C@@H]3OC4(C)CC[C@H]5[C@H](C)CC[C@@H]([C@H]2C)[C@@]35OO4)O[C@@H]2OC3(C)CC[C@H]4[C@H](C)CC[C@@H]1[C@@]24OO3 (single isomer, unassigned) | 2.4 | 1.1

— ChEMBL document CHEMBL1149086, “Antimalarial and antitumor evaluation of novel C-10 non-acetal dimers of 10beta-(2-hydroxyethyl)deoxoartemisinin” (J Med Chem, 2004)
